viability, Activity and IC50 data for twelve compounds are collected here from ChEMBL document CHEMBL4622889, “Antineurodegenerative Labdane Diterpenoid Glycosides from the Twigs of Pinus koraiensis” (J Nat Prod, 2020).

Molecules are shown by their SMILES.

The nature of data set [1]: Cytotoxicity against mouse BV2 cells assessed as cell viability at 20 uM by MTT assay relative to control. In kind it is cell-based, BV-2. The note with it: read-out: Activity. The method, boiled down: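 BV2 cells treated with 20 μM of each compound; viability determined by MTT and expressed as percent. Means ± SD of three independent experiments.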
The next data set concerns C6. As to the kind of experiment: Neuroprotective activity in rat C6 cells assessed as NGF secretion at 20 uM incubated for 24 hrs by ELISA relative to control. The class given is functional. The method, boiled down:
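Compounds applied to C6 glioma cells at 20 μM for 24 h; NGF released into the conditioned medium quantified by ELISA and given as percent of untreated control (100%). 6-Shogaol served as positive control. Means ± SD of three independent experiments.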
Background: An ELISA detects its analyte on a solid surface through an enzyme-linked reagent.

The nature of data set [2]: Cytotoxicity against rat C6 cells assessed as cell viability at 20 uM by MTT assay relative to control. In kind it is cell-based. Particulars: read-out: Activity. The method, boiled down: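 C6 cells exposed to 20 μM of each compound; viability read by MTT and expressed as percent. Means ± SD of three independent experiments.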
In general terms: Tetrazolium assays rely on reduction of a dye to a coloured formazan, in cell work by metabolically active cells.

In another data set the test system is BV-2. Briefly: Antineuroinflammatory activity against mouse BV2 cells assessed as inhibition of LPS-induced NO production incubated for 24 hrs by Griess assay. Particulars: BV-2, 24 h. In kind it is functional, cell-based. Put shortly: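 BV2 microglia activated with LPS; NO production measured across compound concentrations, IC50 taken as the concentration (μM) giving 50% inhibition of NO production. Means ± SD of three independent experiments.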
Background: Nitrite, measured by Griess reagent, commonly stands in for NO production.

`C=C1CC[C@@H]2[C@](C)(CCC[C@]2(O)C(=O)O[C@@H]2O[C@H](CO)[C@@H](O)[C@H](O)[C@H]2O)[C@H]1CCC1=CCOC1=O`: the viability at 20 µM in data set [1] stood at 80.7%; in data set [2], 76%. The Activity with C6 stood at 98.6%. The IC50 in the data set with BV-2 came to 51.6 µM.

On to `C=C1C[C@H](O)[C@@H]2[C@](C)(CCC[C@]2(C)C(=O)O[C@@H]2O[C@H](CO)[C@@H](O)[C@H](O)[C@H]2O)[C@H]1CCC1=CCOC1=O`, for which the viability at 20 µM in data set [1] came out at 99.7%; in data set [2], 101%. Besides, the Activity in the data set on C6 is given as 128.7%. Besides, the IC50 in the data set on BV-2 came to 35.7 µM.

For `C=C1CC[C@@H]2[C@](C)(CC[C@@H](O)[C@]2(C)C(=O)O[C@@H]2O[C@H](CO)[C@@H](O)[C@H](O)[C@H]2O)[C@H]1CCC1=CCOC1=O`, the figures for the viability at 20 µM in data set [1] and in data set [2] were 77.5% and 92.8%, respectively. In the data set on C6, the Activity came out at 106.6%. Besides, the IC50 in the data set on BV-2 came out at 24.1 µM.

With `C=C1CC[C@@H]2[C@](C)(CC[C@H](O)[C@]2(C)C(=O)O[C@@H]2O[C@H](CO)[C@@H](O)[C@H](O)[C@H]2O)[C@H]1CCC1=CCOC1=O`, the figures for the viability at 20 µM in data set [1] and in data set [2] were 91.3% and 98.3%, respectively. Moreover, in the data set on C6, the Activity is on record as 134.7%. Moreover, in the data set on BV-2, the IC50 was found to be 68.8 µM.

`C[C@]12CCC[C@](C)(C(=O)O[C@@H]3O[C@H](CO)[C@@H](O)[C@H](O)[C@H]3O)[C@@H]1CC[C@@](C)(O)[C@@H]2CCC1=CCOC1=O`: the viability at 20 µM in data set [1] was found to be 70.4%; in data set [2], 111%. Moreover, the Activity in the data set with C6 amounted to 84.5%. Moreover, the IC50 in the data set with BV-2 came to 402 µM.

On to `C=C1CC[C@@H]2[C@](C)(CCC[C@]2(C)C(=O)O[C@@H]2O[C@H](CO)[C@@H](O)[C@H](O)[C@H]2O)[C@H]1CC/C(=C/CO)CO`, for which the figures for the viability at 20 µM in data set [1] and in data set [2] were 133% and 86.5%, respectively. In addition, in the data set with C6, the Activity is recorded as 105.4%. Also, the IC50 in the data set on BV-2 was found to be 152 µM.

On to `C=C1CC[C@@H]2[C@](C)(CCC[C@]2(C)C(=O)O[C@@H]2O[C@H](CO)[C@@H](O)[C@H](O)[C@H]2O)[C@H]1CC/C(=C\CO)CO`, for which the viability at 20 µM in data set [1] came out at 135%; in data set [2], 104%. Further, the Activity in the data set on C6 is on record as 162.3%. In the data set on BV-2, the IC50 was determined as 65.4 µM.

With `C=C1CC[C@@H]2[C@](C)(CCC[C@]2(C)C(=O)O[C@@H]2O[C@H](CO)[C@@H](O)[C@H](O)[C@H]2O)[C@H]1CCC1=CCOC1=O`, the viability at 20 µM in data set [1] worked out at 92.1%; in data set [2], 101%. Besides, in the data set on C6, the Activity was 142.4%. In addition, the 50% inhibitory concentration (IC50) with BV-2 came out at 65.8 µM.

With `C=C1CC[C@@H]2[C@](C)(CCC[C@]2(C)C(=O)O[C@@H]2O[C@H](CO)[C@@H](O)[C@H](O)[C@H]2O)[C@H]1CCC1=CC(=O)OC1`, the values for the viability at 20 µM in data set [1] and in data set [2] were 107% and 105%, respectively. In the data set on C6, the Activity is given as 162.7%. For the same compound, the IC50 with BV-2 worked out at 54.1 µM.

Turning to `C[C@]12CCC[C@](C)(C(=O)O[C@@H]3O[C@H](CO)[C@@H](O)[C@H](O)[C@H]3O)[C@@H]1CC=C(CO)[C@@H]2CCC1=CCOC1=O`, the viability at 20 µM in data set [1] was 87.7%; in data set [2] it was 102%. Moreover, the Activity in the data set on C6 was found to be 119.4%. Also, in the data set with BV-2, the IC50 is 93.2 µM.

Regarding `C[C@]12CCC[C@](C)(C(=O)O[C@@H]3O[C@H](CO)[C@@H](O)[C@H](O)[C@H]3O)[C@@H]1CC[C@](C)(O)[C@@H]2CCC1=CCOC1=O`, the viability at 20 µM in data set [1] came to 89.6%; in data set [2] it was 94.2%. Further, in the data set with C6, the Activity is 106.1%. Also, in the data set with BV-2, the IC50 is 49.2 µM.

Turning to `CNC(=N)NCCC[C@H](N)C(=O)O` [TILARGININE], the viability at 20 µM in data set [1] was determined as 99.2%. Also, in the data set on BV-2, the IC50 amounted to 28.8 µM.

A word on the IC50: it is the concentration that inhibits the measured activity by half.
